In brackets after ≈: the same amount, converted by molar mass.
Tests used:
Assay type in all cases: functional
[1] = test system: Escherichia coli; assay: Antibacterial activity against Escherichia coli ATCC 25922 after 3 to 4 days by serial plate dilution method; conditions: for MIC: Escherichia coli, ATCC 25922
[2] = test system: Mycobacterium tuberculosis; assay: Antituberculosis activity against Mycobacterium tuberculosis at MIC concentration after 7 days using resazurin dye by broth microdilution assay
Method in brief: (§1)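 M. tuberculosis H37Rv grown in Middlebrook 7H9 with 10% OADC and 0.5% glycerol, adjusted to McFarland 1.0. Compounds were dissolved in DMF as stocks and tested at final levels of 1.56, 3.12, 6.25, 12.5, 25 and 50 in 96-well REMA. Controls were DMF-only, growth, rifampicin and isoniazid. After 7 days at 37 °C, 0.01% resazurin was added for 24 h and the colour change read.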

[3] = test system: Klebsiella pneumoniae; assay: Antibacterial activity against recultured Klebsiella pneumoniae after 3 to 4 days by serial plate dilution method; conditions: for MIC: Klebsiella pneumoniae
[4] = test system: Mycobacterium tuberculosis; assay: Antituberculosis activity against Mycobacterium tuberculosis H37Rv ATCC 27294 after 7 days using resazurin dye by broth microdilution assay; conditions: H37Rv ATCC 27294, 168 h; method in brief: as §1
[5] = test system: Pseudomonas aeruginosa; assay: Antibacterial activity against Pseudomonas aeruginosa ATCC 27853 after 3 to 4 days by serial plate dilution method; conditions: for MIC: Pseudomonas aeruginosa, ATCC 27853
[6] = test system: Staphylococcus aureus; assay: Antibacterial activity against Staphylococcus aureus ATCC 25923 after 3 to 4 days by serial plate dilution method; conditions: for MIC: Staphylococcus aureus, ATCC 25923
[7] = test system: Mycobacterium tuberculosis; assay: Antituberculosis activity against Mycobacterium tuberculosis; method in brief: as §1

SMILES	diameter of the inhibition zone (DIZ) [1] [mm]	MIC [1] [µg/mL]	inhibition (INH) [2] [%]	diameter of the inhibition zone (DIZ) [3] [mm]	MIC [3] [µg/mL]	MIC [4] [µM]	diameter of the inhibition zone (DIZ) [5] [mm]	MIC [5] [µg/mL]	diameter of the inhibition zone (DIZ) [6] [mm]	MIC [6] [µg/mL]	MIC [7] [µg/mL]
Cn1cccc1/C=N/Nc1cc(C(F)(F)F)nc2c(C(F)(F)F)cccc12	20	6.25 (≈ 16.2 µM)	<90	21	6.25 (≈ 16.2 µM)	12.5 (≈ 4.83 µg/mL)	24	6.25 (≈ 16.2 µM)	22	6.25 (≈ 16.2 µM)	
FC(F)(F)c1cc(N/N=C/c2ccc3nonc3c2)c2cccc(C(F)(F)F)c2n1	22	6.25 (≈ 14.7 µM)	<90	20	6.25 (≈ 14.7 µM)	12.5 (≈ 5.32 µg/mL)	24	6.25 (≈ 14.7 µM)	18	6.25 (≈ 14.7 µM)	
Cn1nnc2cc(/C=N/Nc3cc(C(F)(F)F)nc4c(C(F)(F)F)cccc34)ccc21	20	6.25 (≈ 14.3 µM)	<90	21	6.25 (≈ 14.3 µM)	12.5 (≈ 5.48 µg/mL)	24	6.25 (≈ 14.3 µM)	22	6.25 (≈ 14.3 µM)	
Cc1cccc2c(/C=N/Nc3cc(C(F)(F)F)nc4c(C(F)(F)F)cccc34)c[nH]c12	27	6.25 (≈ 14.3 µM)	95	19	6.25 (≈ 14.3 µM)	6.25 (≈ 2.73 µg/mL)	24	6.25 (≈ 14.3 µM)	24	6.25 (≈ 14.3 µM)	
Cc1nc[nH]c1/C=N/Nc1cc(C(F)(F)F)nc2c(C(F)(F)F)cccc12	26	6.25 (≈ 16.1 µM)	99	22	6.25 (≈ 16.1 µM)	3.12 (≈ 1.21 µg/mL)	25	6.25 (≈ 16.1 µM)	24	6.25 (≈ 16.1 µM)	
O=C(NNc1cc(C(F)(F)F)nc2c(C(F)(F)F)cccc12)Nc1ccc(F)cc1	10	12.5 (≈ 28.9 µM)	<90	<10	50 (≈ 116 µM)	12.5 (≈ 5.4 µg/mL)	14	12.5 (≈ 28.9 µM)	10	12.5 (≈ 28.9 µM)	
COc1ccccc1NC(=O)NNc1cc(C(F)(F)F)nc2c(C(F)(F)F)cccc12	24	6.25 (≈ 14.1 µM)	<90	18	6.25 (≈ 14.1 µM)	12.5 (≈ 5.55 µg/mL)	22	6.25 (≈ 14.1 µM)	21	6.25 (≈ 14.1 µM)	
Cc1cc(C)cc(NC(=O)NNc2cc(C(F)(F)F)nc3c(C(F)(F)F)cccc23)c1	20	6.25 (≈ 14.1 µM)	95	22	6.25 (≈ 14.1 µM)	6.25 (≈ 2.76 µg/mL)	24	6.25 (≈ 14.1 µM)	23	6.25 (≈ 14.1 µM)	
OC(c1cc(C(F)(F)F)nc2c(C(F)(F)F)cccc12)C1CCCCN1 (stereo unspecified) [MEFLOQUINE]											25 (≈ 66.1 µM)

Source: ChEMBL document CHEMBL1208682, “New quinoline derivatives: synthesis and investigation of antibacterial and antituberculosis properties” (2010)
